According to ChEMBL document CHEMBL1124977, “Synthesis of acyclic and dehydroaspartic acid analogues of Ac-Asp-Glu-OH and their inhibition of rat brain N-acetylated alpha-linked acidic dipeptidase (NAALA dipeptidase)” (J Med Chem, 1990):
Residues, ends and D or L forms follow the SMILES beside them.

Assays:
[1] = target: T1, Glutamate carboxypeptidase 2 (Rattus norvegicus, UniProt P70627); assay: Concentration required for 50%inhibition of Ac-Asp-[3,4-3H]-Glu-OH hydrolysis against rat forebrain N-acetylated-alpha-linked acidic dipeptidase
In short: (§1)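 Enzyme source: "buffy coat" synaptic membranes from Sprague-Dawley rat (45–90 days) forebrain, washed in 0.1 M Hepes pH 7.4 and stored frozen. Inhibitor was tested at about 2- and 4-fold above and below the estimated IC50. Mean of three experiments ± SEM.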

[2] = target: T1, Glutamate carboxypeptidase 2; assay: Tested for Ac-Asp-[3,4-3H]-Glu-OH hydrolysis inhibitory activity against rat forebrain N-acetylated-alpha-linked acidic dipeptidase
In short: (§2)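 Ki used the same rat forebrain membrane assay (Hepes pH 7.4, NaCl, CoCl₂, radiometric ³H-Glu read-out). Substrate was 0.25, 0.5, 1.0, 2.0 and 5.0 μM. Inhibitor was tested at 0, IC50, and 2- and 4-fold above and below IC50. Lineweaver–Burk slopes were replotted against [inhibitor]. Ki equals the slope at 0 μM inhibitor divided by the replot slope. Ki was determined only when IC50 <100 μM.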

[3] = target: T1, Glutamate carboxypeptidase 2; assay: Concentration required for 50%inhibition of Ac-Asp-[3,4-3H]-Glu-OH hydrolysis against rat forebrain N-Acetylated alpha-linked Dipeptidase (NAALA Dipeptidase); in short: as §1
[4] = target: T1, Glutamate carboxypeptidase 2; assay: Tested for Ac-Asp-[3,4-3H]-Glu-OH hydrolysis inhibitory activity against rat forebrain N-Acetylated alpha-linked Dipeptidase (NAALA Dipeptidase); in short: as §2

T1 sequence (P70627 whole entry): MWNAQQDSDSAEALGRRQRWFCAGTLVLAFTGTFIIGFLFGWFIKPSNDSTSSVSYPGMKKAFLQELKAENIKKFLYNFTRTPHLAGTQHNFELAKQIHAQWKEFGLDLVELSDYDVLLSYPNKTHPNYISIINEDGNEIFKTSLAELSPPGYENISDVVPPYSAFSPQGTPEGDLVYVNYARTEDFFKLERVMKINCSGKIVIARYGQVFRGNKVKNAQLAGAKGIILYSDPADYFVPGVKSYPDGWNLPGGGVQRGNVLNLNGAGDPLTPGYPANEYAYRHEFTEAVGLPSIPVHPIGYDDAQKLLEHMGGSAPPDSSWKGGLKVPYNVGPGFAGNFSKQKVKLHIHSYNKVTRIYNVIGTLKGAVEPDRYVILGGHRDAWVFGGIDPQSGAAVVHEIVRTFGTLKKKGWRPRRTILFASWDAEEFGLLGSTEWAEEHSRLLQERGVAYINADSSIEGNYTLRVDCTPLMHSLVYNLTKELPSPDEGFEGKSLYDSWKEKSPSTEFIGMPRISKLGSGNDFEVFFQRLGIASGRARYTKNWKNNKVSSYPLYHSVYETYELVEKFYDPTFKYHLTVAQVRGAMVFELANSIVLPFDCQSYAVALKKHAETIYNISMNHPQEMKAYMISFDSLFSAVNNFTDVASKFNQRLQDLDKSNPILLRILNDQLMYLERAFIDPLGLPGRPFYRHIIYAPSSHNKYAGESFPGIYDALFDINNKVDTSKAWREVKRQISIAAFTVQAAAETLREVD

| SMILES | IC50 [1] [µM] | Ki [2] [µM] | IC50 [3] [µM] | Ki [4] [µM] |
| --- | --- | --- | --- | --- |
| CC(=O)N[C@@H](CC(=O)O)CC(=O)N[C@@H](CCC(=O)O)C(=O)O | 8 | 3.2 |  |  |
| CC(=O)N[C@@H](CC(=O)O)C(=O)N[C@@H](CC(=O)O)C(=O)O (Ac-Asp-Asp-OH) | 250 |  |  |  |
| O=C(O)CCC(=O)N[C@@H](CCC(=O)O)C(=O)O | 2.5 | 0.9 |  |  |
| CC(=O)N[C@@H](CC(=O)O)C(=O)N[C@@H](CCC(=O)O)CC(=O)O | 200 |  |  |  |
| CC(=O)N[C@@H](CCC(=O)O)C(=O)N[C@@H](CC(=O)O)C(=O)O (Ac-Glu-Asp-OH) | 193 |  |  |  |
| O=C(O)/C=C/C(=O)N[C@@H](CCC(=O)O)C(=O)O | 0.8 | 0.4 |  |  |
| CC(=O)N[C@H](CC(=O)O)C(=O)N[C@@H](CCC(=O)O)C(=O)O |  | 8.5 | 15 |  |
| O=C(O)/C=C\C(=O)N[C@@H](CCC(=O)O)C(=O)O | 83 | 41 |  |  |
| CC(=O)N[C@@H](CCC(=O)O)C(=O)N[C@@H](CCC(=O)O)C(=O)O (Ac-Glu-Glu-OH) |  |  | 9 | 3.5 |
